Measurements reported in PMC9052103 (RSC Advances, 2020).

Assays:
S. aureus ATCC 29213 = assay: MIC, 96-well microtiter broth dilution; assay type: cell-based; details: Table 2
S. aureus ATCC 43300 = assay: MIC, 96-well microtiter broth dilution; assay type: cell-based; details: MRSA
S. aureus ATCC BAA-41 = assay: MIC, 96-well microtiter broth dilution; assay type: cell-based; details: MRSA
S. aureus ATCC BAA-44 = assay: MIC, 96-well microtiter broth dilution; assay type: cell-based
S. aureus ATCC BAA-1747 = assay: MIC, 96-well microtiter broth dilution; assay type: cell-based; details: MRSA
S. aureus ATCC BAA-1720 = assay: MIC, 96-well microtiter broth dilution; assay type: cell-based; details: MRSA
E. faecalis ATCC 29212 = assay: MIC, 96-well microtiter broth dilution; assay type: cell-based
E. faecium ATCC 49624 = assay: MIC, 96-well microtiter broth dilution; assay type: cell-based
E. faecium ATCC 700221 = assay: MIC, 96-well microtiter broth dilution; assay type: cell-based; details: Vancomycin-resistant strain; Table 2
[1] = tested on: S. epidermidis ATCC 12228; assay: MIC, 96-well microtiter broth dilution; assay type: cell-based
B. subtilis 168 = assay: MIC, 96-well microtiter broth dilution; assay type: cell-based
[2] = tested on: K. pneumoniae ATCC BAA-2470; assay: MIC, 96-well microtiter broth dilution; assay type: cell-based; details: NDM-1 expressing strain
A. baumannii ATCC 19606 = assay: MIC, 96-well microtiter broth dilution; assay type: cell-based; details: Multi-drug resistant strain
E. cloacae ATCC BAA-1143 = assay: MIC, 96-well microtiter broth dilution; assay type: cell-based; details: AmpC beta-lactamase expressing strain
S. aureus FtsZ = target: T1, S. aureus FtsZ (Staphylococcus aureus, UniProt P0A031); assay: Light-scattering assay of FtsZ polymerization; assay type: biochemical
T1 sequence (P0A031 1-390): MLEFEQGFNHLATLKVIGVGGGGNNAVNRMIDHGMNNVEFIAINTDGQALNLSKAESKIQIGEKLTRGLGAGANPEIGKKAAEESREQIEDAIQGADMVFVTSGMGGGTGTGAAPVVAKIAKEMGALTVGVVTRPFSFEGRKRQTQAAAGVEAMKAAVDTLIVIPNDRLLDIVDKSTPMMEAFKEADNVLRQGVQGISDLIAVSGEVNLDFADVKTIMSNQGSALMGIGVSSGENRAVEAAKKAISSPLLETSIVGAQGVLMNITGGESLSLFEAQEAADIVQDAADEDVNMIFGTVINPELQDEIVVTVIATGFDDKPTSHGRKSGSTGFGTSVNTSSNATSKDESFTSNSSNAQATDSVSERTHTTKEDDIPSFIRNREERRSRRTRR
How it was run: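 S. aureus FtsZ (4 μM) in 50 mM MOPS pH 6.5, preincubated 10 min at 25 °C with 1% DMSO vehicle or test compound. Baseline set after adding 50 mM KCl and 10 mM MgCl2. After 10 min, 1 mM GTP added. 90° light scattering (excitation/emission 600 nm) followed for 25 min, with blank background subtracted. Rate and extent of polymerization calculated. Triplicates.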

E. coli ATCC BAA-2469 = assay: MIC, 96-well microtiter broth dilution; assay type: cell-based; details: NDM-1 expressing strain
[3] = tested on: P. aeruginosa ATCC BAA-2108; assay: MIC, 96-well microtiter broth dilution; assay type: cell-based; details: Multi-drug resistant strain

## 1-Methyl-2-((E)-4-(methylthio)styryl)-4-((Z)-(3-(3-(piperidin-1-yl)propyl)benzo[d]thiazol-2(3H)-ylidene)methyl)quinolin-1-ium iodide [Compound 4e3]
S. aureus ATCC 29213
  MIC S. aureus ATCC 29213: 8 µg/mL
S. aureus ATCC 43300
  MIC S. aureus ATCC 43300: 8 µg/mL
S. aureus ATCC BAA-41
  MIC S. aureus ATCC BAA-41: 16 µg/mL
S. aureus ATCC BAA-44
  MIC S. aureus ATCC BAA-44: 8 µg/mL
S. aureus ATCC BAA-1747
  MIC S. aureus ATCC BAA-1747: 16 µg/mL
S. aureus ATCC BAA-1720
  MIC S. aureus ATCC BAA-1720: 16 µg/mL
E. faecalis ATCC 29212
  MIC E. faecalis ATCC 29212: >64 µg/mL
E. faecium ATCC 49624
  MIC E. faecium ATCC 49624: 16 µg/mL
E. faecium ATCC 700221
  MIC E. faecium ATCC 700221: 8 µg/mL
[1]
  MIC S. epidermidis ATCC 12228: 4 µg/mL
B. subtilis 168
  MIC B. subtilis 168: 8 µg/mL
[2]
  MIC K. pneumoniae ATCC BAA-2470: 64 µg/mL
A. baumannii ATCC 19606
  MIC A. baumannii ATCC 19606: 64 µg/mL
E. cloacae ATCC BAA-1143
  MIC E. cloacae ATCC BAA-1143: 64 µg/mL
S. aureus FtsZ; 0.125–0.5 μg mL^−1
  Effect on FtsZ polymerization at a concentration gradient: did not show significant change
S. aureus FtsZ; same concentration, 0.125 μg mL^−1
  Light scattering signal compared to control (FtsZ polymerization): almost no signal change

## 2-((E)-4-(Dimethylamino)styryl)-1-methyl-4-((Z)-(3-(3-(piperidin-1-yl)propyl)benzo[d]thiazol-2(3H)-ylidene)methyl)quinolin-1-ium iodide [Compound 4e4]
S. aureus ATCC 29213
  MIC S. aureus ATCC 29213: 16 µg/mL
S. aureus ATCC 43300
  MIC S. aureus ATCC 43300: 8 µg/mL
S. aureus ATCC BAA-41
  MIC S. aureus ATCC BAA-41: 16 µg/mL
S. aureus ATCC BAA-44
  MIC S. aureus ATCC BAA-44: 8 µg/mL
S. aureus ATCC BAA-1747
  MIC S. aureus ATCC BAA-1747: 16 µg/mL
S. aureus ATCC BAA-1720
  MIC S. aureus ATCC BAA-1720: 8 µg/mL
E. faecalis ATCC 29212
  MIC E. faecalis ATCC 29212: 32 µg/mL
E. faecium ATCC 49624
  MIC E. faecium ATCC 49624: 32 µg/mL
E. faecium ATCC 700221
  MIC E. faecium ATCC 700221: 4 µg/mL
[1]
  MIC S. epidermidis ATCC 12228: 2 µg/mL
B. subtilis 168
  MIC B. subtilis 168: 8 µg/mL
E. coli ATCC BAA-2469
  MIC E. coli ATCC BAA-2469: 8 µg/mL
A. baumannii ATCC 19606
  MIC A. baumannii ATCC 19606: >64 µg/mL
[3]
  MIC P. aeruginosa ATCC BAA-2108: 64 µg/mL
E. cloacae ATCC BAA-1143
  MIC E. cloacae ATCC BAA-1143: 64 µg/mL
